According to the M2OR odorant receptor database:

The compounds below were run against T1, OR2M7 (Homo sapiens) (UniProt Q8NG81). Conditions: stereoisomer not certain.
T1 sequence (whole entry): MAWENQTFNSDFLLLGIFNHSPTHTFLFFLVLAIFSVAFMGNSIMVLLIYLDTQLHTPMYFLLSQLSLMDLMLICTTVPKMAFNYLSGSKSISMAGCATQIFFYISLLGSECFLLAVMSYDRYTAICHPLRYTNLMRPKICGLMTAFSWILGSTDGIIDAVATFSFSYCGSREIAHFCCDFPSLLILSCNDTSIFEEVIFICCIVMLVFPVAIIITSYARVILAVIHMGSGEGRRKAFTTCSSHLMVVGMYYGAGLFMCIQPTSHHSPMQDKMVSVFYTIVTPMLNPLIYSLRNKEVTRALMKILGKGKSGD
Method in brief: (§1)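 Values were gathered from published papers (main text and supplementary material), with extra details requested from the original authors when needed, and checked for typos and inconsistencies. Each receptor–molecule pair is called responsive (active) if the original authors judged the measured signal statistically different from baseline, and non-responsive (inactive) otherwise. Assay methods varied by source, often transient mammalian cell-line luciferase assays. Recorded details include cell line, G-protein, co-transfected protein and tags.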

| Compound | odorant receptor agonist call |
| --- | --- |
| CCCC(S)CCOC(C)=O (stereo not drawn) | inactive |
| CC(=O)c1c(C)c([N+](=O)[O-])c(C(C)(C)C)c([N+](=O)[O-])c1C | inactive |
| CC(=O)OCc1ccccc1 | inactive |
| CCC1OC(=O)C(O)=C1C (stereo not drawn) | inactive |

These compounds were tested against T2, OR2S2 (Homo sapiens) (UniProt Q9NQN1). Conditions: stereoisomer not certain.
T2 sequence (whole entry): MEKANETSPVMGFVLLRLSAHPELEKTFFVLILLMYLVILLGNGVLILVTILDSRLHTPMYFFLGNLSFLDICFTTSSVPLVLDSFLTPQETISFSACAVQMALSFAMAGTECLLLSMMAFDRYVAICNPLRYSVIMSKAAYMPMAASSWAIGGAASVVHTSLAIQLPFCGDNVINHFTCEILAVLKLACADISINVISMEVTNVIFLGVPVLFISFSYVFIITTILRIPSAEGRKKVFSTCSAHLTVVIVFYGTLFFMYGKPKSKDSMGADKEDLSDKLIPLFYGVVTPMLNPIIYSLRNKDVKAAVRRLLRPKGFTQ
Method in brief: as §1

| Compound | odorant receptor agonist call |
| --- | --- |
| CCCC(S)CCOC(C)=O (stereo not drawn) | inactive |
| CC(=O)c1c(C)c([N+](=O)[O-])c(C(C)(C)C)c([N+](=O)[O-])c1C | inactive |
| CCC1OC(=O)C(O)=C1C (stereo not drawn) | inactive |

Each compound was assayed against T3, OR2T1 (Homo sapiens) (UniProt O43869). Conditions: stereoisomer not certain.
T3 sequence (whole entry): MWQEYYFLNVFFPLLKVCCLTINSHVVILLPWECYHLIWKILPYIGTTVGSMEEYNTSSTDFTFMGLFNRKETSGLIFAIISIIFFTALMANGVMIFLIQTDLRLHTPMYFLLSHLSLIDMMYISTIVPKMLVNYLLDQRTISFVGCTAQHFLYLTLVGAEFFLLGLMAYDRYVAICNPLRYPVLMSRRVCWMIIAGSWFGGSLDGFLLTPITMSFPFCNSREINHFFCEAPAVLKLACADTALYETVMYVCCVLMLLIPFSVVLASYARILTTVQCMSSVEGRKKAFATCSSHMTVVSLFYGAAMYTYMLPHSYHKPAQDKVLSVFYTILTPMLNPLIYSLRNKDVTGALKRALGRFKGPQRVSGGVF
Method in brief: as §1

| Compound | odorant receptor agonist call |
| --- | --- |
| CCCC(S)CCOC(C)=O (stereo not drawn) | inactive |
| CC(=O)c1c(C)c([N+](=O)[O-])c(C(C)(C)C)c([N+](=O)[O-])c1C | inactive |
| CCC1OC(=O)C(O)=C1C (stereo not drawn) | inactive |

What follows are compounds tested against T4, OR2T10 (Homo sapiens) (UniProt Q8NGZ9). Conditions: stereoisomer not certain.
T4 sequence (whole entry): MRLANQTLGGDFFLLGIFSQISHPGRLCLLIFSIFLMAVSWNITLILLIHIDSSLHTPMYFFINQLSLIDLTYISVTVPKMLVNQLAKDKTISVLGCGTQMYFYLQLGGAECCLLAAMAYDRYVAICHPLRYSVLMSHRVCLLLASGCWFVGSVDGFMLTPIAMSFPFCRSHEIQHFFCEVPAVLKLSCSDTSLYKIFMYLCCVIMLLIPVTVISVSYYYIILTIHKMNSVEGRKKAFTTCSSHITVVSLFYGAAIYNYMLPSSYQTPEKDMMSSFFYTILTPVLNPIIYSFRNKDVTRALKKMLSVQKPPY
Method in brief: as §1

| Compound | odorant receptor agonist call |
| --- | --- |
| Cc1ccc(C(C)C)cc1O | inactive |
| CCCC(S)CCOC(C)=O (stereo not drawn) | inactive |
| C=CCOC(=O)COCCC(C)C | inactive |
| CCOC(=O)CC1(C)OCCO1 | inactive |
| C=CC(C)(O)CCC=C(C)CCC=C(C)C (stereo not drawn) | inactive |
| CCC=C(C)C(O)CCCCC (stereo not drawn) | inactive |
| CCCC(C)C(=O)OCC (stereo not drawn) | inactive |
| CCc1ccc(CC(C)(C)C=O)cc1 | inactive |
| C=CC(C)(CCC=C(C)C)OC(C)=O (stereo not drawn) | inactive |
| CC(C)CCCC(C)(C)O | inactive |
| CC(CC=O)c1ccc(C(C)(C)C)cc1 (stereo not drawn) | inactive |
| COC1CC2CC1C1CC(C=O)CC21 (stereo not drawn) | inactive |
| CC(C)(C)C1CCCCC1OCCCCO (stereo not drawn) | inactive |
| Cc1occc(=O)c1OC(=O)C(C)C | active |
| CC(=O)C=CC1=C(C)CCCC1(C)C | inactive |
| CC1CC(C)(c2ccccc2)CO1 (stereo not drawn) | inactive |
| CCCCC1CCC(=O)O1 (stereo not drawn) | inactive |
| COc1ccc(C)cc1 | inactive |
| OCc1ccccc1 | inactive |
| CCC(=O)C=CC1C(C)=CCCC1(C)C (stereo not drawn) | inactive |
| CC(=O)c1c(C)c([N+](=O)[O-])c(C(C)(C)C)c([N+](=O)[O-])c1C | inactive |
| CC(=O)OCc1ccccc1 | inactive |
| CCCCCCCCC(OC(C)=O)OC(C)=O | inactive |
| CCC1OC(=O)C(O)=C1C (stereo not drawn) | inactive |
| CC(C)=CCCC(C)CC=O (stereo not drawn) | inactive |
| CC1=CCC2CC1C2(C)C (stereo not drawn) | inactive |
| CCCCCC1C(=O)CCC1CC(=O)OC (stereo not drawn) | inactive |
| CCCCCC1COCCC1OC(C)=O (stereo not drawn) | inactive |
